This note sets out measurements from ChEMBL document CHEMBL1131373, “Novel nonpeptide CCK-B antagonists: design and development of quinazolinone derivatives as potent, selective, and orally active CCK-B antagonists” (J Med Chem, 1998).

Series [1] deals with T1, Cholecystokinin receptor type A (Rattus norvegicus) (UniProt P30551).
T1 sequence (whole entry): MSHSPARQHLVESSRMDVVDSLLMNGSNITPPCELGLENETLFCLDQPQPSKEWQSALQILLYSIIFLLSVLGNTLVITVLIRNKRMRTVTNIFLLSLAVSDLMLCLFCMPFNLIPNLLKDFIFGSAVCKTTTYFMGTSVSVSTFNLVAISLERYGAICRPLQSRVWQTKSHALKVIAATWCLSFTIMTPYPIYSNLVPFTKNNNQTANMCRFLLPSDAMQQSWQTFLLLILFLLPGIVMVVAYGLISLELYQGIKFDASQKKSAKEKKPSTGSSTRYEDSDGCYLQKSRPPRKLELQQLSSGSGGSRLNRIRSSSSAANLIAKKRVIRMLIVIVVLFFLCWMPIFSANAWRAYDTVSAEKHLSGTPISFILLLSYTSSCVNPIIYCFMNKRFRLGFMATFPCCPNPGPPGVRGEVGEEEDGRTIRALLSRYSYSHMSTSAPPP
Nature of the series: Binding affinity towards Cholecystokinin type A receptor (CCK-A) receptor from rat pancreas using [125I]bolton Hunter CCK-8 as radioligand at a concentration of 10 um. The method, boiled down:
(§1)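 IC50 = concentration giving half-maximal inhibition of specific [125I]Bolton Hunter CCK-8 binding, with CCK-B sites from mouse cerebral cortex and CCK-A sites from rat pancreas. Weaker compounds given as % inhibition at 10 μM. Values are geometric means of at least three separate experiments; statistical errors 15% of the mean.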

Series [2] concerns the target T2, Gastrin/cholecystokinin type B receptor (Mus musculus) (UniProt P56481).
T2 sequence (whole entry): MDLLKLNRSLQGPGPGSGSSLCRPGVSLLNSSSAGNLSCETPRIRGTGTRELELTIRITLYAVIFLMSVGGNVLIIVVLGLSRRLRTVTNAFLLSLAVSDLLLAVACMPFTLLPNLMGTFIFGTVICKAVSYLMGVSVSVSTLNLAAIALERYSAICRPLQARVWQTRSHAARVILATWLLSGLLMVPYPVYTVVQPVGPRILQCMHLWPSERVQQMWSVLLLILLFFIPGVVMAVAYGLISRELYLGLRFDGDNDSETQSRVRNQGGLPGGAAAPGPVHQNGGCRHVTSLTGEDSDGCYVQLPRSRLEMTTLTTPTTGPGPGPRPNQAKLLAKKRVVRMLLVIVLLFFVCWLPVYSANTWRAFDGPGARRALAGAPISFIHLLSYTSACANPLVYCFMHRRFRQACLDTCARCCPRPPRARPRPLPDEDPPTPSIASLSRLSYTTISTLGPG
Put plainly: Binding affinity towards Cholecystokinin type B receptor (CCK-B) receptor in mouse cerebral cortex using [125I]bolton Hunter CCK-8 as radioligand at a concentration of 10 um. Format: tissue-based. The essentials:
as §1

The nature of series [3]: The compound was tested for percent absolute oral bioavailability (%F) in rats. It is filed as ADME, organism-based. Particulars: rat, in vivo. The method, boiled down:
(§2)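 Fasted male Wistar rats, three per group, given a single oral nominal dose of 10 mg/kg or a single iv nominal dose of 5 mg/kg. Vehicle was either 25:40:35 ethanol/PEG400/5% dextrose water or 10:40:50 dimethylacetamide/PEG400/5% dextrose water. Heparinized plasma taken from a jugular vein cannula at serial times out to 24 h and assayed by validated HPLC-fluorescence. Noncompartmental analysis; %F = dose-normalized po AUC/iv AUC.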

Series [4] has as its target T3, Gastrin/cholecystokinin type B receptor (Mus musculus, UniProt P56481).
T3 sequence (P56481 whole entry): T2 sequence (whole entry)
Put plainly: Binding affinity towards Cholecystokinin type B receptor (CCK-B) receptor in mouse cerebral cortex using [125I]bolton Hunter CCK-8 as radioligand. It is filed as tissue-based.

A short description of series [5]: The compound tested for maximum observed plasma concentration in rats and is expressed in microgram/mL. Format: ADME, organism-based. Particulars: rat. The method, boiled down:
as §2

The target in series [6] is T4, Cholecystokinin receptor type A (Rattus norvegicus, UniProt P30551).
T4 sequence (P30551 whole entry): T1 sequence (whole entry)
Nature of the series: Binding affinity towards Cholecystokinin type A receptor (CCK-A) receptor from rat pancreas using [125I]bolton Hunter CCK-8 as radioligand. The method, boiled down:
as §1

Series [7] in a line: The compound was tested for systemic plasma clearance(CL) in rats and is expressed in mL/min/kg. Format: ADME, organism-based. Particulars: rat. The method, boiled down:
as §2

A short description of series [8]: The compound was tested for the time to reach maximum observed plasma concentration in rats and is expressed in mins. Particulars: rat. Format: ADME, organism-based. The method, boiled down: as §2
Series [9] in a line: The compound was tested for percent absolute oral bioavailability (%F) in rats and value in parenthesis indicate percent relative standard deviation (% RSD). Format: ADME, organism-based. Particulars: rat, in vivo, read-out: F (%RSD). The essentials: as §2

Broadly, the inhibition is the change of the read-out against control, counted positive when it falls. Consider `CCOC(=O)c1cccc(NC(=O)NNc2nc3ccccc3c(=O)n2-c2cccc3ccccc23)c1`, for which the results for the inhibition in series [1] and in series [2] were 5% and 35%, respectively.
One may read the IC50 as the point on the concentration scale where inhibition reaches its midpoint. Lower therefore signals greater potency. As usually defined, the Cmax is the maximum level reached in the sampled fluid or tissue. Broadly, the clearance is a measure of how efficiently the substance is removed, as volume per time. Take `CC(C)Oc1cccc(-n2c(NNC(=O)Nc3cccc(C(=O)OC(C)(C)C)c3)nc3ccccc3c2=O)c1`: in series [3], the bioavailability is < 5%. Also, the results for the half-inhibitory concentration (IC50) in series [4] and in series [6] were 1.9 nM and 2960 nM, respectively. Moreover, the highest concentration (Cmax) in series [5] was < 250 ng/mL. In addition, in [7], the clearance turned out to be 18 mL/min/kg.
For orientation: Tmax means the time at which the peak concentration occurs. Turning to `CN(C)c1cccc(-n2c(NNC(=O)Nc3cccc(C#N)c3)nc3ccccc3c2=O)c1`, the Tmax in series [8] is 25 min. The IC50 amounted to 14 nM in series [4] and 7100 nM in series [6]. In addition, the Cmax in series [5] came out at 910 ng/mL. For the same compound, the bioavailability in series [9] was 22%. In addition, in series [7], the clearance was found to be 29.5 mL/min/kg.
In [1], `CCOC(=O)c1cccc(NC(=O)NNc2nc3ccccc3c(=O)n2-c2ccc(Cl)cc2)c1` registered an inhibition of 15%. In series [4], this compound came in with an IC50 of 14 nM.
`CCOC(=O)c1cccc(NC(=O)NNc2nc3ccccc3c(=O)n2-c2ccc(OC)c(OC)c2)c1` registered an inhibition in series [1] of 20%. In addition, in [4], the IC50 is 611 nM.
In the case of `N#Cc1cccc(NC(=O)NNc2nc3ccccc3c(=O)n2-c2ccccc2)c1`, in [1], the inhibition stood at 37%. In series [4], this compound returned an IC50 of 262 nM.
For the compound `CCOC(=O)c1cccc(NC(=O)NNc2nc3ccccc3c(=O)n2-c2cccc(F)c2)c1`, in [1], the inhibition stood at 30%. The compound also registered an IC50 in series [4] of 26 nM.
